High-throughput results from PubChem.
Sampled rows, rich in hits. Any-hit rate of the full collection: about 2.8%.
PAFAH1B3 FP inh: PAFAH1B3 (human) inhibition; recombinant PAFAH1B3, FP-rhodamine probe, fluorescence polarization; inhibition, % at 3.39 µM; actives 0.28% (n = 340,000); AID 492972;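 active = inhibition above the screen-wide average of all tested compounds plus 3 SD, cut at about 25% in these data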;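 note: 0% = enzyme with DMSO only and 100% = wells lacking PAFAH1B3 protein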
PAFAH2 FP inh: inhibitors of human PAFAH2; Q99487; recombinant PAFAH2, FP-rhodamine activity probe, fluorescence polarization; inhibition, % at 3.39 µM; actives 0.99% (n = 340,000);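 active = inhibition above the mean over all tested compounds plus 3 SD, cut at about 30% in these data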;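 note: inhibitors block probe labeling of enzyme so polarization drops; 0% = enzyme with DMSO and 100% = wells lacking PAFAH2 protein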
HTRA1 inh: HTRA1 (human) protease inhibition; recombinant HTRA1, FP-rhodamine activity-based probe, fluorescence polarization; inhibition, % at 5.96 µM; actives 0.5% (n = 340,000); AID 504803; in the data active = inhibition above about 36%;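 note: 0% = enzyme with DMSO and 100% = wells lacking enzyme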
Target sequence (Q92743 whole entry, looked up): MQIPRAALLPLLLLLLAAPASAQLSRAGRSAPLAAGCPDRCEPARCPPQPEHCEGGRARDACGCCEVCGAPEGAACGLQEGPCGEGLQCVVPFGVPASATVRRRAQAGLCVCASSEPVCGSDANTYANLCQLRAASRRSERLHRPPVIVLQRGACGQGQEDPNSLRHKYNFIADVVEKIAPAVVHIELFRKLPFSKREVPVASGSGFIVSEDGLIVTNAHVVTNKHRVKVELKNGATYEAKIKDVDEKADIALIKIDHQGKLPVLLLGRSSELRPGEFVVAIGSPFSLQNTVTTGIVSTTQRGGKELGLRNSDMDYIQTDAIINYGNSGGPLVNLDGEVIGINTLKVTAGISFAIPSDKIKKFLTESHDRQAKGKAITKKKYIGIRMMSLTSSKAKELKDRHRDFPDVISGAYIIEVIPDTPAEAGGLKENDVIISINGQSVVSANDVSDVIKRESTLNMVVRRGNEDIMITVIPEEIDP
PAFAH1B2 FP inh: blocks human PAF acetylhydrolase 1b catalytic subunit 2 | inhibition, % at 3.39 µM | recombinant PAFAH1B2, FP-rhodamine activity probe, fluorescence polarization | actives 1.2% (n = 340,000);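 active = inhibition above the mean of all tested compounds plus 3 SD, cut at about 24% in these data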;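 note: 0% = enzyme with DMSO and 100% = wells lacking PAFAH1B2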
Target sequence (P68402 whole entry, looked up): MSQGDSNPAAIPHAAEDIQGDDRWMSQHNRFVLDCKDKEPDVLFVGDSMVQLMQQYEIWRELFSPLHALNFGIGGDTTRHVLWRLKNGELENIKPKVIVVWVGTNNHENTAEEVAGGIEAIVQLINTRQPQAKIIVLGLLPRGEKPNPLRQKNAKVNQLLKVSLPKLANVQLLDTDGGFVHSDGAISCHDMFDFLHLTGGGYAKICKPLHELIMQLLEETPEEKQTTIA
pPAFAH inh: inhibitors of human plasma PAF acetylhydrolase (pPAFAH); inhibition, % at 3.39 µM; recombinant pPAFAH, FP-rhodamine probe fluorescence polarization; actives 1.5% (n = 330,000); AID 463082; Q13093;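 active = inhibition above the mean inhibition across the screen plus 3 SD, cut at about 25% in these data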;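 note: inhibitors block binding of the rhodamine activity-based probe so polarization drops; 0% = enzyme with DMSO and 100% = wells lacking pPAFAH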
mABHD4 FP: ABHD4 (mouse) inhibition, primary FP screen | Q8VD66 | purified mABHD4, FP-Rh probe fluorescence polarization | inhibition, % at 8.92 µM | actives 0.54% (n = 370,000);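 active = inhibition exceeding the mean over every tested compound plus 3 SD, cut at about 30% in these data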;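 note: 0% = plate median of compound wells and 100% = S159A mutant with DMSO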
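Assay system: mouse ABHD4 enzyme, wild type / Also added: fluorescent activity-based probe FP-Rh / Doses: single nominal dose of 8.92 µM, 0.89% DMSO final / Timing: 45 min compound pre-incubation plus 60 min probe step, 25 °C / Signal: FP readout, ex 525 nm / em 598 nm / Control set: S159A mutant/DMSO as 100%, compound-well median as 0%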
PAFAH2 confirm: PAFAH2 (human) inhibition, confirmed. shares compounds with PAFAH2 FP inh. recombinant PAFAH2, FP-rhodamine activity probe, fluorescence polarization. inhibition, % at 3.39 µM. actives 65% (n = 2,300). AID 493030;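 active = mean inhibition over three repeats above a set limit taken from the earlier primary screen, cut at about 30% in these data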;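 note: inhibitor blocks binding of rhodamine activity probe so polarization falls; 0% = enzyme with DMSO and 100% = wells lacking PAFAH2 protein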
HTRA1 conf: confirmation of human HTRA1 inhibitors | actives 66% (n = 1,600) | recombinant HTRA1, FP-rhodamine activity-based probe, fluorescence polarization | inhibition, % at 5.96 µM | shares compounds with HTRA1 inh;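 active = mean inhibition over three repeats above a set limit taken from the earlier primary screen, cut at about 37% in these data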;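 note: 0% = HTRA1 with DMSO and 100% = wells lacking HTRA1; inhibitors block probe binding so polarization drops and inhibition rises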
mABHD4 conf: confirmation of mouse ABHD4 inhibitors | purified mABHD4, FP-Rh probe fluorescence polarization | shares compounds with mABHD4 FP | actives 55% (n = 1,800) | AID 720658 | inhibition, % at 8.92 µM;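 active = mean inhibition across replicates above the hit cutoff set in the primary screen, cut at about 30% in these data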;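 note: 0% = wild-type ABHD4 with DMSO and 100% = catalytically dead S159A mutant with DMSO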
* = called active by the depositor; · = no result given.

SMILES | PAFAH1B3 FP inh | PAFAH2 FP inh | HTRA1 inh | PAFAH1B2 FP inh | pPAFAH inh | mABHD4 FP | PAFAH2 confirm | HTRA1 conf | mABHD4 conf
CCOC(=O)[C@]12CCCCC/C=C\1N(CCc1ccc(Cl)cc1)C(=O)[C@H]2CC(=O)NCc1ccccc1 | · | · | · | · | · | -11 | · | · | ·
O=C(c1ccccc1)c1ccc(O)c(O)c1O | 21 | 38* | 68* | 9 | · | 39* | 42* | 79* | 19
Cc1ccc(C)c(NC(=S)NNC(=O)c2csc3c2CCCC3)c1 | -2 | 1 | -6 | 2 | 12 | 10 | · | · | ·
O=C1C(Cl)=C(N2CCCCC2)C(=O)C(Cl)=C1c1cnc(N2CCCCC2)s1 | 9 | 31* | 71* | 10 | · | · | 10 | 17 | ·
COc1ccc(NC(=S)NC(=O)/C=C/c2ccco2)cc1 | 4 | 0 | -11 | 1 | 7 | 1 | · | · | ·
O=c1cc(-c2ccc(O)c(O)c2)oc2ccc3ccccc3c12 | 6 | 35* | 69* | -2 | · | 23 | 47* | 70* | ·
Cn1c(=O)oc2ccc(S(=O)(=O)Nc3ccc(Cl)cc3[N+](=O)[O-])cc21 | · | · | · | · | · | 9 | · | · | ·
CCOc1ccc2noc3c2c1C(=O)c1ccccc1-3 | 19 | 31* | 49* | 18 | 21 | 58* | 19 | 31 | 19
O=C1/C(=C/c2ccco2)SC(=S)N1c1cccnc1 | 14 | 32* | 21 | 7 | · | 31* | 18 | · | 6
CCC[C@H]1[C@H](N)CC[C@@]23CCCN2C(=O)CCC[C@@H]13 | · | · | · | · | · | -5 | · | · | ·
C(#CC1=CCCCC1)CNCC1CC1 | · | · | · | · | · | 5 | · | · | ·
Cc1cccc(NC(=O)Nc2ccccc2C(=O)N2CCCC2)c1 | · | · | · | · | · | 3 | · | · | ·
O=C(N/N=C/C1CC=CCC1)c1ccc(O)cc1O (stereo unspecified) | 7 | -2 | 10 | 1 | 0 | 8 | · | · | ·
C/C=C/C(=O)OCC(=O)Nc1cc(OC)c([N+](=O)[O-])cc1C | 7 | 27 | -1 | -2 | 1 | -2 | · | · | ·
O=C1C=CC(=O)C(CNc2ccc(C(=O)OCc3ccccc3)cc2)=C1 | 15 | 59* | 42* | 8 | · | 36* | 37* | 18 | ·
O=C(COC(=O)c1cccc(Br)c1)Nc1cccc(S(=O)(=O)N2CCCCC2)c1 | · | · | -51 | · | · | -42 | · | · | ·
CC(=O)c1cccc(NC(=O)COC(=O)c2ccccn2)c1 | -4 | -4 | 4 | -1 | 4 | 3 | · | · | ·
N[C@@H](Cc1cc(I)c(O)c(I)c1)C(=O)O | 17 | 54* | 31 | 15 | -3 | 51* | 9 | · | 80*
O=C1Nc2ccccc2/C1=N\N=C\c1ccc(O)c(O)c1 | 21 | 46* | 49* | 12 | 5 | 48* | 18 | 78* | 44*
COC1=C[C@H](C(=O)NC2CCN(Cc3ccccc3)CC2)[C@@]2(C)Cc3ccccc3[C@H]2CC1=O | · | · | · | · | · | 1 | · | · | ·
O=C(OCC#CCSc1nnc(-c2ccc3ccccc3c2)o1)c1cccs1 | · | · | · | · | · | -7 | · | · | ·
CCOc1cc(/C=C2\C(=O)N(c3nc(-c4ccc(Br)cc4)cs3)N=C2c2ccccc2)ccc1O | 15 | 55* | 40* | 2 | 41* | · | 45* | 47* | ·
COc1ccccc1NS(=O)(=O)c1ccc(O)c(C(=O)OCC(=O)N2c3ccccc3CC2C)c1 (stereo unspecified) | 4 | 57* | -13 | 14 | 13 | 35* | 47* | · | 29
CC(C)C(=O)N(c1cc2sc(=O)oc2c2ccccc12)S(=O)(=O)c1cccs1 | 10 | 32* | 17 | 3 | 13 | 42* | 26 | · | 20
CCOC(=O)c1c(C)n(-c2ccc(C)cc2)c2c(C(C(C)=O)C(=O)O)c(Br)c(O)c(O)c12 (stereo unspecified) | -5 | 81* | 34 | -3 | 18 | 41* | 75* | · | 31*
SMILES | PAFAH1B3 FP inh | PAFAH2 FP inh | HTRA1 inh | PAFAH1B2 FP inh | pPAFAH inh | mABHD4 FP | PAFAH2 confirm | HTRA1 conf | mABHD4 conf
COC(=O)C1CN(Cc2ccccc2)CCS(=O)(=O)N1Cc1ccc(C(F)(F)F)cc1 (stereo unspecified) | · | · | · | · | · | -7 | · | · | ·
Cc1ncc(CO)c2cc(S(=O)(=O)c3ccc(F)cc3)c(=O)oc12 | -7 | 1 | 0 | 3 | -3 | 2 | · | · | ·
CCOC(=O)[C@@]12CCC3=C1N(CCC3)C(=O)[C@H](CC(=O)NCc1ccccc1)C2 | · | · | · | · | · | -1 | · | · | ·
OC(c1ccccc1)(c1ccccc1)C1CCN(CCCOc2ccc(-c3ccc(F)cc3F)cc2)CC1 | · | · | · | · | · | 26 | · | · | ·
C#CCCCN([C@@H](CC(C)C)C(=O)OC)S(=O)(=O)c1ccccc1Br | · | · | · | · | · | -4 | · | · | ·
Cc1cnc(C(=O)OCC(=O)Nc2ncc(Cl)cc2Cl)cn1 | 0 | 11 | 14 | 7 | 3 | 14 | · | · | ·
Cc1ccc(C(=O)OCC(=O)Nc2ccccc2)cc1S(=O)(=O)N1CCCCC1 | -3 | 50* | -21 | 5 | 14 | 6 | 36* | · | ·
CCc1cc2cccc(C)c2nc1SCC(=O)NC1CCCC1 | 1 | -10 | -3 | 5 | 4 | -6 | · | · | ·
Cc1c(C#N)c(O)[nH]c(=O)c1N=Nc1ccc(S(N)(=O)=O)cc1 | 14 | 47* | 9 | 9 | 19 | 39* | 29 | · | 47*
CCCSC1=N/C(=C\c2ccc([N+](=O)[O-])o2)C(=O)S1 | 17 | 40* | 18 | 7 | · | 38* | 20 | · | 7
Oc1ccccc1/C=N/NC(=S)NC1CC2CC1C1C=CCC21 (stereo unspecified) | 20 | 52* | 37* | 13 | 14 | 7 | 14 | 14 | ·
COc1ccc(CCNC(=S)N2CCN(S(=O)(=O)c3ccc(C)cc3)CC2)cc1 | 3 | -2 | -2 | 1 | -5 | 10 | · | · | ·
CCOC(=O)[C@]12CCCCC/C=C\1N(CCc1ccc(Cl)cc1)C(=O)[C@H]2CC(=O)NCCCN1CCCC1=O | · | · | · | · | · | 1 | · | · | ·
CCN(CC)S(=O)(=O)c1ccc(O)c(C(=O)OCC(=O)N2c3ccccc3CC2C)c1 (stereo unspecified) | 2 | 75* | -10 | 16 | 16 | 56* | 75* | · | 58*
N#C/C(=C\c1ccc(O)c(O)c1)C(=O)N1CCc2ccccc21 | 23 | 49* | 71* | 10 | 3 | 55* | 33* | 86* | 16
CCn1c(SCC(=O)c2ccc(O)c(O)c2)nnc1-c1ccccc1OC | 12 | 42* | 38* | 5 | 29* | 25 | 26 | 44* | ·
O=C(CCCn1c(SCC(=O)c2ccc(O)c(O)c2)nc2ccccc2c1=O)NCC1CCCO1 (stereo unspecified) | 4 | 35* | 38* | 13 | 34* | 16 | 11 | 36* | ·
